Source: ChEMBL document CHEMBL5058577, “EUbOPEN Chemogenomics Library 2 (Multiplex)” (2022)

System: Fibroblast
Assay: Multiplex assay against human fibroblast
Type: toxicity, cell-based
How it was run: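 On a CQ1 microscope at 37°C and 5% CO2, live cells were imaged after compound addition. They had been stained at seeding with Hoechst33342, BioTracker Green Microtubule Cytoskeleton Dye, MitoTracker Red and Annexin V Alexa Fluor 680. CellPathfinder machine-learning gating assigned cells to Hoechst high-intensity objects or normal cells, normal cells to healthy, pyknosed or fragmented nuclei, and pyknosed cells to mitotic or apoptotic. Tubulin, mitochondrial-mass and membrane-permeability phenotypes are per cents of healthy-nucleus cells.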

[1] = 12 h, 1 µM, compound concentration 1 uM, replicate 1
[2] = 12 h, 1 µM, compound concentration 1 uM, replicate 2
[3] = 12 h, 10 µM, compound concentration 10 uM, replicate 1
[4] = 12 h, 10 µM, compound concentration 10 uM, replicate 2
[5] = 24 h, 1 µM, compound concentration 1 uM, replicate 1
[6] = 24 h, 1 µM, compound concentration 1 uM, replicate 2
[7] = 24 h, 10 µM, compound concentration 10 uM, replicate 1
[8] = 24 h, 10 µM, compound concentration 10 uM, replicate 2
[9] = 48 h, 1 µM, compound concentration 1 uM, replicate 1
[10] = 48 h, 1 µM, compound concentration 1 uM, replicate 2
[11] = 48 h, 10 µM, compound concentration 10 uM, replicate 1
[12] = 48 h, 10 µM, compound concentration 10 uM, replicate 2

## S=C(NCCCc1c[nH]cn1)NCCCN(Cc1ccc(Cl)c(Cl)c1)c1ccc(Br)cn1
[1]
  Population Apoptotic (%): 40%
  Population Fragmented Nuclei (%): 13%
  Population Healthy Nuclei (%): 71%
  Population Hoechst High Intensity Objects (%): 5%
  Population Membrane Permeable-Phenotype (%): 1%
  Population Mitochondria Different-Phenotype (%): 5%
  Population Mitotic Cells (%): 60%
  Population Normal (%): 94%
  Population Pyknosed Nuclei (%): 14%
  Population Tubulin-Different-Phenotype (%): 26%
  Total Cell Count: 142
[2]
  Population Apoptotic (%): 31%
  Population Fragmented Nuclei (%): 30%
  Population Healthy Nuclei (%): 50%
  Population Hoechst High Intensity Objects (%): 4%
  Population Membrane Permeable-Phenotype (%): 5%
  Population Mitochondria Different-Phenotype (%): 6%
  Population Mitotic Cells (%): 68%
  Population Normal (%): 95%
  Population Pyknosed Nuclei (%): 18%
  Population Tubulin-Different-Phenotype (%): 37%
  Total Cell Count: 181
[3]
  Population Apoptotic (%): 47%
  Population Fragmented Nuclei (%): 27%
  Population Healthy Nuclei (%): 56%
  Population Hoechst High Intensity Objects (%): 3%
  Population Membrane Permeable-Phenotype (%): 0%
  Population Mitochondria Different-Phenotype (%): 15%
  Population Mitotic Cells (%): 52%
  Population Normal (%): 96%
  Population Pyknosed Nuclei (%): 16%
  Population Tubulin-Different-Phenotype (%): 89%
  Total Cell Count: 220
[4]
  Population Apoptotic (%): 52%
  Population Fragmented Nuclei (%): 34%
  Population Healthy Nuclei (%): 53%
  Population Hoechst High Intensity Objects (%): 5%
  Population Mitochondria Different-Phenotype (%): 10%
  Population Mitotic Cells (%): 47%
  Population Normal (%): 94%
  Population Pyknosed Nuclei (%): 12%
  Total Cell Count: 279
[5]
  Population Apoptotic (%): 69%
  Population Fragmented Nuclei (%): 15%
  Population Healthy Nuclei (%): 74%
  Population Hoechst High Intensity Objects (%): 4%
  Population Membrane Permeable-Phenotype (%): 2%
  Population Mitochondria Different-Phenotype (%): 2%
  Population Mitotic Cells (%): 30%
  Population Normal (%): 95%
  Population Pyknosed Nuclei (%): 9%
  Population Tubulin-Different-Phenotype (%): 28%
  Total Cell Count: 137
[6]
  Population Apoptotic (%): 23%
  Population Fragmented Nuclei (%): 30%
  Population Healthy Nuclei (%): 57%
  Population Hoechst High Intensity Objects (%): 1%
  Population Mitochondria Different-Phenotype (%): 6%
  Population Mitotic Cells (%): 76%
  Population Normal (%): 98%
  Population Pyknosed Nuclei (%): 11%
  Population Tubulin-Different-Phenotype (%): 42%
  Total Cell Count: 183
[7]
  Population Apoptotic (%): 66%
  Population Fragmented Nuclei (%): 22%
  Population Healthy Nuclei (%): 61%
  Population Hoechst High Intensity Objects (%): 1%
  Population Membrane Permeable-Phenotype (%): 0%
  Population Mitochondria Different-Phenotype (%): 19%
  Population Mitotic Cells (%): 33%
  Population Normal (%): 98%
  Population Pyknosed Nuclei (%): 15%
  Population Tubulin-Different-Phenotype (%): 93%
  Total Cell Count: 214
[8]
  Population Apoptotic (%): 61%
  Population Fragmented Nuclei (%): 27%
  Population Healthy Nuclei (%): 59%
  Population Hoechst High Intensity Objects (%): 4%
  Population Membrane Permeable-Phenotype (%): 2%
  Population Mitochondria Different-Phenotype (%): 7%
  Population Mitotic Cells (%): 38%
  Population Normal (%): 95%
  Population Pyknosed Nuclei (%): 13%
  Population Tubulin-Different-Phenotype (%): 95%
  Total Cell Count: 248
[9]
  Population Apoptotic (%): 75%
  Population Fragmented Nuclei (%): 27%
  Population Healthy Nuclei (%): 67%
  Population Hoechst High Intensity Objects (%): 3%
  Population Membrane Permeable-Phenotype (%): 0%
  Population Mitochondria Different-Phenotype (%): 0%
  Population Mitotic Cells (%): 25%
  Population Normal (%): 96%
  Population Pyknosed Nuclei (%): 5%
  Population Tubulin-Different-Phenotype (%): 24%
  Total Cell Count: 156
[10]
  Population Apoptotic (%): 35%
  Population Fragmented Nuclei (%): 30%
  Population Healthy Nuclei (%): 59%
  Population Hoechst High Intensity Objects (%): 4%
  Population Membrane Permeable-Phenotype (%): 5%
  Population Mitochondria Different-Phenotype (%): 3%
  Population Mitotic Cells (%): 64%
  Population Normal (%): 95%
  Population Pyknosed Nuclei (%): 10%
  Population Tubulin-Different-Phenotype (%): 36%
  Total Cell Count: 178
[11]
  Population Apoptotic (%): 62%
  Population Fragmented Nuclei (%): 27%
  Population Healthy Nuclei (%): 59%
  Population Hoechst High Intensity Objects (%): 6%
  Population Membrane Permeable-Phenotype (%): 0%
  Population Mitochondria Different-Phenotype (%): 7%
  Population Mitotic Cells (%): 37%
  Population Normal (%): 93%
  Population Pyknosed Nuclei (%): 12%
  Population Tubulin-Different-Phenotype (%): 91%
  Total Cell Count: 230
[12]
  Population Apoptotic (%): 63%
  Population Fragmented Nuclei (%): 31%
  Population Healthy Nuclei (%): 60%
  Population Hoechst High Intensity Objects (%): 5%
  Population Mitochondria Different-Phenotype (%): 1%
  Population Mitotic Cells (%): 36%
  Population Normal (%): 94%
  Population Pyknosed Nuclei (%): 7%
  Population Tubulin-Different-Phenotype (%): 86%
  Total Cell Count: 293

## Cc1cc(O)c(-c2ccc([C@@H](C)CN(C)C)cc2)c2c1[nH]c(=O)c1sccc12
[1]
  Population Apoptotic (%): 59%
  Population Fragmented Nuclei (%): 12%
  Population Healthy Nuclei (%): 67%
  Population Hoechst High Intensity Objects (%): 7%
  Population Membrane Permeable-Phenotype (%): 1%
  Population Mitochondria Different-Phenotype (%): 17%
  Population Mitotic Cells (%): 40%
  Population Normal (%): 92%
  Population Pyknosed Nuclei (%): 20%
  Population Tubulin-Different-Phenotype (%): 44%
  Total Cell Count: 145
[2]
  Population Apoptotic (%): 50%
  Population Fragmented Nuclei (%): 22%
  Population Healthy Nuclei (%): 56%
  Population Hoechst High Intensity Objects (%): 2%
  Population Membrane Permeable-Phenotype (%): 4%
  Population Mitochondria Different-Phenotype (%): 12%
  Population Mitotic Cells (%): 50%
  Population Normal (%): 97%
  Population Pyknosed Nuclei (%): 21%
  Population Tubulin-Different-Phenotype (%): 52%
  Total Cell Count: 115
[3]
  Population Apoptotic (%): 69%
  Population Fragmented Nuclei (%): 19%
  Population Healthy Nuclei (%): 63%
  Population Hoechst High Intensity Objects (%): 6%
  Population Membrane Permeable-Phenotype (%): 0%
  Population Mitochondria Different-Phenotype (%): 40%
  Population Mitotic Cells (%): 30%
  Population Normal (%): 93%
  Population Pyknosed Nuclei (%): 16%
  Population Tubulin-Different-Phenotype (%): 90%
  Total Cell Count: 146
[4]
  Population Apoptotic (%): 70%
  Population Fragmented Nuclei (%): 28%
  Population Healthy Nuclei (%): 55%
  Population Hoechst High Intensity Objects (%): 5%
  Population Membrane Permeable-Phenotype (%): 2%
  Population Mitochondria Different-Phenotype (%): 19%
  Population Normal (%): 94%
  Population Pyknosed Nuclei (%): 15%
  Population Tubulin-Different-Phenotype (%): 80%
  Total Cell Count: 137
[5]
  Population Apoptotic (%): 45%
  Population Fragmented Nuclei (%): 11%
  Population Healthy Nuclei (%): 66%
  Population Hoechst High Intensity Objects (%): 7%
  Population Membrane Permeable-Phenotype (%): 0%
  Population Mitochondria Different-Phenotype (%): 27%
  Population Mitotic Cells (%): 54%
  Population Normal (%): 92%
  Population Pyknosed Nuclei (%): 21%
  Population Tubulin-Different-Phenotype (%): 73%
  Total Cell Count: 119
[6]
  Population Apoptotic (%): 52%
  Population Fragmented Nuclei (%): 28%
  Population Healthy Nuclei (%): 54%
  Population Hoechst High Intensity Objects (%): 9%
  Population Membrane Permeable-Phenotype (%): 1%
  Population Mitochondria Different-Phenotype (%): 10%
  Population Mitotic Cells (%): 47%
  Population Normal (%): 90%
  Population Pyknosed Nuclei (%): 16%
  Population Tubulin-Different-Phenotype (%): 56%
  Total Cell Count: 111
[7]
  Population Apoptotic (%): 66%
  Population Fragmented Nuclei (%): 11%
  Population Healthy Nuclei (%): 65%
  Population Hoechst High Intensity Objects (%): 3%
  Population Membrane Permeable-Phenotype (%): 0%
  Population Mitochondria Different-Phenotype (%): 42%
  Population Mitotic Cells (%): 33%
  Population Normal (%): 96%
  Population Pyknosed Nuclei (%): 22%
  Population Tubulin-Different-Phenotype (%): 87%
  Total Cell Count: 122
[8]
  Population Apoptotic (%): 57%
  Population Fragmented Nuclei (%): 30%
  Population Healthy Nuclei (%): 51%
  Population Hoechst High Intensity Objects (%): 8%
  Population Membrane Permeable-Phenotype (%): 3%
  Population Mitochondria Different-Phenotype (%): 34%
  Population Mitotic Cells (%): 42%
  Population Normal (%): 91%
  Population Pyknosed Nuclei (%): 18%
  Population Tubulin-Different-Phenotype (%): 81%
  Total Cell Count: 124
[9]
  Population Apoptotic (%): 70%
  Population Fragmented Nuclei (%): 19%
  Population Healthy Nuclei (%): 55%
  Population Hoechst High Intensity Objects (%): 7%
  Population Membrane Permeable-Phenotype (%): 1%
  Population Mitochondria Different-Phenotype (%): 26%
  Population Mitotic Cells (%): 29%
  Population Normal (%): 92%
  Population Pyknosed Nuclei (%): 24%
  Population Tubulin-Different-Phenotype (%): 70%
  Total Cell Count: 118
[10]
  Population Apoptotic (%): 57%
  Population Fragmented Nuclei (%): 31%
  Population Healthy Nuclei (%): 48%
  Population Hoechst High Intensity Objects (%): 9%
  Population Membrane Permeable-Phenotype (%): 2%
  Population Mitochondria Different-Phenotype (%): 20%
  Population Mitotic Cells (%): 42%
  Population Normal (%): 90%
  Population Pyknosed Nuclei (%): 20%
  Population Tubulin-Different-Phenotype (%): 62%
  Total Cell Count: 103
[11]
  Population Apoptotic (%): 70%
  Population Fragmented Nuclei (%): 17%
  Population Healthy Nuclei (%): 53%
  Population Hoechst High Intensity Objects (%): 10%
  Population Membrane Permeable-Phenotype (%): 0%
  Population Mitochondria Different-Phenotype (%): 53%
  Population Mitotic Cells (%): 29%
  Population Normal (%): 89%
  Population Pyknosed Nuclei (%): 29%
  Population Tubulin-Different-Phenotype (%): 89%
  Total Cell Count: 117
[12]
  Population Apoptotic (%): 71%
  Population Fragmented Nuclei (%): 39%
  Population Healthy Nuclei (%): 43%
  Population Hoechst High Intensity Objects (%): 7%
  Population Mitochondria Different-Phenotype (%): 30%
  Population Mitotic Cells (%): 28%
  Population Normal (%): 92%
  Population Pyknosed Nuclei (%): 16%
  Population Tubulin-Different-Phenotype (%): 85%
  Total Cell Count: 136
